The values that follow come from ChEMBL document CHEMBL1687863, “Terpenoids and norlignans from Metasequoia glyptostroboides” (J Nat Prod, 2011).

This assay concerns HL-60. Nature of the assay: Cytotoxicity against human HL60 cells after 48 hrs by MTT assay. It is filed as functional, cell-based. Particulars: HL-60, 48 h. In outline:
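Cells seeded 12 h before treatment, then exposed continuously to a range of compound concentrations for 48 h. MTT added for a further 4 h, followed by 20% SDS and 12 h at room temperature. OD read at 595 nm; IC50 calculated by the Reed and Muench method.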
On the technique in general: Tetrazolium dyes change colour on reduction, which living cells bring about.
Compound `C=C[C@]1(C)CC2=C(C[C@@H]1O)[C@@]1(C)CCC[C@@](C)(C(=O)O)[C@@H]1CC2` yielded an IC50 of over 40 µM. For the compound `C=C1C=C[C@@H](C(C)C)[C@]12CC=C(C(=O)O)CC2`, the IC50 is over 40 µM. For `COc1ccc([C@H]2[C@@H]([C@H](O)c3ccc(OC)c(OC)c3)OC[C@H]2O)cc1`, the IC50 is over 40 µM. For `COc1ccc([C@H]2[C@@H]([C@H](OC(=O)[C@](OC)(c3ccccc3)C(F)(F)F)c3ccc(OC)c(OC)c3)OC[C@H]2OC(=O)[C@](OC)(c2ccccc2)C(F)(F)F)cc1` the value was over 40 µM; for `COc1ccc([C@H]2[C@@H]([C@H](OC(=O)[C@@](OC)(c3ccccc3)C(F)(F)F)c3ccc(OC)c(OC)c3)OC[C@H]2OC(=O)[C@@](OC)(c2ccccc2)C(F)(F)F)cc1`, over 40 µM; for `C=CC(=C)CC[C@@H]1[C@@]2(C)CCC[C@](C)(COC(=O)/C=C/c3ccc(O)cc3)[C@@H]2CC[C@@]1(C)O`, 14.3 µM. For the compound `C=C(C)C(CC)CC[C@@H](C)[C@H]1CC[C@@]2(C)[C@@H]3CC[C@@H](C(C)(C)O)[C@@]4(CCC(=O)O)C[C@@]34CC[C@]12C` (some centres not stated) [METASEGLYPTORIN A], the IC50 is over 40 µM. In turn, `COc1cc(/C=C/[C@@H](c2ccc(O)c(OC)c2)[C@H](O)CO)ccc1O` [METASEQUIRIN D] yielded an IC50 of over 40 µM. For `COc1cc([C@H]2[C@@H]([C@H](O)c3ccc(O)c(OC)c3)OC[C@H]2O)ccc1O` [METASEQUIRIN E] the value was over 40 µM; for `COc1cc([C@@H](O)[C@H]2OC[C@@H](O)[C@H]2c2ccc(O)cc2)ccc1O` [METASEQUIRIN F], over 40 µM. With `C=C1CC[C@H]2[C@](C)(O)[C@H](C)CC[C@]2(C)[C@H]1CC/C(C)=C/C(=O)O` [METASEQUOIC ACID C] the figure was over 40 µM; with `OC[C@@H](O)[C@@H](/C=C/c1ccc(O)cc1)c1ccc(O)c(O)c1` [SEQUIRIN C], 5.5 µM.

As a reminder, the IC50 is the concentration needed to halve the response being measured.
